Hits are enriched below; roughly 1.3% of the tested compounds scored in any of these assays.
Yeast life ext: extends the lifespan of yeast; S. cerevisiae growth with nicotinamide, OD615; deaD strain in restrictive glucose medium; AID 775; inhibition of the nicotinamide effect, % at 10 µM; 0.68% of 130,000 active;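 active means inhibition above a set limit, placed 3 SD over the median of all compounds, cut at about 26% in these data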;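 further: 0% = nicotinamide-treated wells and 100% = cells grown without nicotinamide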
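Test system – modified budding yeast, DeaD strain · Compound – single dose 10 µM compound, 0.25% DMSO · Times – culture preincubation 4 h, compound exposure 48 h, both 30 °C · Detection – optical density (absorbance) at 615 nm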
sdo1 growth: compounds rescuing growth of sdo1-depleted yeast, bone marrow failure model | S. cerevisiae sdo1-depleted JHY4D growth rescue, OD600 30 h; active compounds read high; pdr5 snq2 efflux-pump mutant strain | z-score at 10 µM | 0.21% of 140,000 active;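 active means z-score above 3 at both the 24 hr and the 30 hr optical density reads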;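 further: z-score against mean and SD of all compound wells on the same plate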
Yeast growth inh: chemicals that inhibit yeast BB579 growth in restrictive medium (lifespan-shortening candidates) | S. cerevisiae BB579 growth, OD615, 48 h | inhibition, % at 10 µM | 0.51% of 140,000 active | AID 804;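 active means inhibition above a set limit, 3 SD over the mean compound inhibition, cut at about 44% in these data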
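Test system: S. cerevisiae DeaD strain BB579 yeast; Medium: restrictive CSMM-D medium; Compound: one dose, 10 µM compound with 0.25% DMSO; Incubation: 4 h cell preincubation, 48 h compound exposure, 30 °C humidified; Signal: OD at 615 nm; Benchmarks: amphotericin B at 10 µg/mL as positive control.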
HMGR II inh: inhibitors of class II HMG-CoA reductase from Enterococcus faecalis | inhibition, % at 10 µM | 0.41% of 190,000 active | AID 1066 | purified E. faecalis HMGR, NADPH absorbance 340 nm kinetic;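 active means inhibition above a set limit, the median over all tested compounds plus 3 SD, cut at about 9.5% in these data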;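 further: enzyme runs in reverse so mevalonate oxidation gives rising NADPH absorbance; 0% = complete reaction with DMSO and 100% = background rate lacking mevalonate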
Starred values were filed as active, the others as inactive; x = no result given.

SMILES	Yeast life ext	sdo1 growth	Yeast growth inh	HMGR II inh
COc1ccc(C2=NC(c3ccccc3)CO2)cc1 (centres undefined)	12	-0.2	-19	-7
CN(C)/N=C/c1c(O)ccc2ccccc12	-18	-0.67	9	-3
CCC(=O)NC(c1cccs1)c1cc([N+](=O)[O-])c2cccnc2c1O (centres undefined)	1	0.39	26	2
COc1cc(/C=C/C(=O)N2CCCC2)cc(OC)c1OC	-3	-0.51	-14	2
CCCC(=O)c1c[nH]c(C(=O)N2CCOCC2)c1	x	x	x	-3
CCN(Cc1ccncc1)C(=O)c1ccccc1NS(=O)(=O)c1ccc(F)cc1	x	x	x	-3
COc1ccc(CC(=O)Nc2nc(-c3cc(OC)ccc3OC)cs2)cc1	x	x	x	4
CC(C)C(C)NC(=O)COC(=O)/C=C/c1ccc(S(=O)(=O)N2CCc3ccccc32)cc1 (centres undefined)	x	x	x	-7
Cn1c(CCCCCN)nc2ccccc21	30*	1.6	-1	-6
COc1ccccc1Sc1ccccc1/C=N/NC(N)=O	x	x	x	15*
CCCC(=O)NC(c1cccs1)c1cc([N+](=O)[O-])c2cccnc2c1O (centres undefined)	-2	0.07	47*	0
O=C(Nc1nc(-c2ccccc2)cs1)NC1CCCCC1	-1	-1.9	-13	11*
Cc1cc(C)c(S(C)(=O)=O)c(Oc2ccc(F)cc2)n1	-13	0.43	-42	10*
O=C(NCCCN1CCCC1=O)c1nnc(Cc2c(F)cccc2Cl)o1	-14	0.22	-42	-1
CCCCN(CCCC)c1ccc(C(=O)c2ccccc2C(=O)O)c(O)c1	34*	1.3	-41	-2
CC(C)(C)n1nc(-c2ccc(Cl)cc2)c2c(N)ncnc21	-18	-2.6	83*	2
COc1ccc(S(=O)(=O)N2CCOCC2)cc1NC(=O)Cn1nnc2ccccc2c1=O	x	x	x	-12
Cc1cc2cc(C=C(C#N)C#N)c(Cl)nc2cc1C	32*	-1.5	-25	-2
CCC(C)N(C(=O)CSc1ccc(NC(C)=O)cc1)C1CCS(=O)(=O)C1 (centres undefined)	x	x	x	-1
CCN(CC)S(=O)(=O)c1cccc(C(=O)N[C@H](C(=O)NCc2ccc(Cl)cc2)C(C)C)c1	-11	1.3	-33	-4
CCCCc1ccc(NC(=S)NCc2cccc(OC)c2)cc1	x	x	x	-4
Cc1ccc(C)[n+](CC(=O)N2CCCCC2)c1	x	x	x	-4
CCOc1cc(/C=C2\SC(=O)N=C2N)ccc1O	7	-0.95	-27	-2
c1ccc(-c2nnc(-c3ccccn3)nc2NC2CCCCC2)cc1	-18	-1.6	94*	-1
Cc1ccccc1-n1nnnc1Sc1nnnn1-c1ccccc1	39*	-1.9	-6	-4
SMILES	Yeast life ext	sdo1 growth	Yeast growth inh	HMGR II inh
Cc1[nH]nc2c1C(c1ccc(O)cc1)C1=C(CC(C)(C)CC1=O)N2 (centres undefined)	x	x	x	-2
COc1ccccc1S(=O)(=O)Cc1ccc(C(=O)NCCN2CCCCCC2)o1	-4	-0.66	-23	10*
Nc1cccc(Oc2ccc([N+](=O)[O-])cc2)c1	x	x	x	10*
CCCCN(C)CCNC(=O)C(NC(=O)C1CCC(C)CC1)C(C)C (centres undefined)	x	x	x	-5
Cc1ccc(C(=O)N2CCN(CCNC(=O)C(=O)NC(C)C)CC2)cc1	x	x	x	-1
CC(=O)Nc1ccc(Oc2cc(NC(C)=O)cc([N+](=O)[O-])c2)cc1	x	x	x	-1
O=C(Nc1scc(-c2ccc(F)cc2)c1C(=O)O)c1ccco1	97*	0.98	-18	0
COc1ccc(C(=O)/C=C/Nc2ccc(C)cn2)cc1OC	x	0.32	52*	-1
COc1ccccc1/C=C/C(=O)OCC(=O)Nc1ccccc1Sc1ccccc1	-1	-0.82	-31	11*
CC1=Nc2ccccc2N=C(NC(=O)c2ccccc2)C1c1ccccc1 (centres undefined)	x	x	x	2
COc1ccc(N2CCN(C(CNC(=O)C(C)(C)C)c3ccco3)CC2)cc1 (centres undefined)	x	x	x	11*
O=C(N/N=C1\CC2CC=CC12)c1ccc(COc2ccccc2)cc1 (centres undefined)	-4	-0.55	54*	-3
O=C1NCCCC1C(=O)N/N=C/c1cccc(O)c1 (centres undefined)	-1	-0.06	100*	-3
Cc1ccc2c(c1)/C(=C/c1ccco1)C(=O)N2	x	x	x	3
O=C(Nc1nc2c(s1)CCCC2)Oc1ccccc1	-9	-1	-24	-4
O=C(Nc1ccc(Cl)c([N+](=O)[O-])c1)C(Sc1ccccc1)c1ccccc1 (centres undefined)	0	-1.6	-24	0
CCN1CCN(c2ncnc3c2sc(=S)n3-c2ccccc2)CC1	-9	0.03	46*	0
CN(C)CCCNC(=O)c1cc(C(=O)C2CCCCC2)c[nH]1	x	x	x	17*
Cc1ccc(-c2nc(-c3ccc(Cl)cc3)sc2CC(=O)O)c(C)c1	x	x	x	5
CN(C)c1ccc(/C=N/OC(=O)Nc2ccccc2Cl)cc1	x	x	x	-2
C=CCN(c1ccc(C(=O)Nc2ccc(NC(C)=O)cc2)cc1)S(C)(=O)=O	x	x	x	-2
Cc1nn(C)c(C)c1S(=O)(=O)N1CCC(CO)(CC2CCCCO2)CC1 (centres undefined)	x	x	x	-3
CC(C)(C)C(=O)Cn1c(=N)n(Cc2ccccc2)c2ccccc21	32*	-2.6	-22	0
CC1=C/C(=N\OS(=O)(=O)c2ccccc2)C(C)=CC1=O	-19	-3	100*	-1
O=c1cc(O)c2c(=O)n(C3CCCCC3)c3ccccc3c2o1	31*	-1.3	-27	-1
SMILES	Yeast life ext	sdo1 growth	Yeast growth inh	HMGR II inh
COc1ccc(CC(=O)NCCC(C)C)cc1S(=O)(=O)N1CCOCC1	x	x	x	-1
CCCc1[nH]nc2c1C(CCC)C(C#N)=C(N)O2 (centres undefined)	2	-0.15	-21	11*
Cc1ccccc1C1CC(c2cccs2)Nc2nnnn21 (centres undefined)	x	x	x	3
COc1cccc(C(=O)Oc2cc(N)n(S(=O)(=O)c3ccc(C)cc3)n2)c1OC	68*	-0.34	-37	0
CCN(CC)S(=O)(=O)c1ccc2nnn(O)c2c1	x	x	x	-5
CCOc1ccc(S(=O)(=O)N(C)C)cc1-c1nc2c(C(C)(C)C)nn(C)c2c(=O)[nH]1	-5	0.23	-36	-5
O=C(CSc1nnc(NC(=O)C2CC2)s1)Nc1ccc2c(c1)OCCO2	x	x	x	-4
c1cnc2c(c1)ccc1cccnc12	-9	-0.96	99*	0
Cc1nc(Nc2ccc(Cl)c(Cl)c2)sc1C(=O)Nc1ccccc1	0	-1.5	79*	1

Screening data as filed in PubChem.
